From PubChem BioAssay
This is a sample that favours compounds with a hit; in the whole collection about 2.7% have one here.
DENV2 CPE rescue: DENV2-induced cell death inhibition; AID 651640; CPE inhibition, % at 9.99 µM; DENV2-infected cells, cytopathic effect rescue, plate reader; 350,000 tested, 1.7% active; in the data active = CPE inhibition above about 20%, passing the limit was not always enough; inconclusive = no clear call, values can overlap the other calls; tested in BHK-21 cells;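 also: 0% = median of neutral control wells and 100% = median of positive control wells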
CaV13 ICDI inh: Disruptors of the CACNA1D IQ motif to Ca2+-dependent inactivation inhibitor domain association, primary screening, Förster resonance energy transfer in intact living …. HEK cells, CFP/YFP FRET ICDI-IQ, plate reader, 10 min; percent FRET-ratio fall versus neutral wells. inhibition, % at 12.3 µM. 340,000 tested, 0.098% active. AID 743397;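 active = mean replicate inhibition of at least 30% and at least 1% of replicates passing that level; inconclusive = only one of the two criteria is met; inactive = neither criterion is met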;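 also: 0% = median of the neutral control wells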
S100A4 MyoIIA: blocks human S100A4 binding to myosin IIA peptide; 360,000 tested, 0.14% active; inhibition, % at 10.7 µM; S100A4/TAMRA-MyoIIA peptide fluorescence polarization; P26447; AID 652163;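 active = mean inhibition of at least 70% across replicates, with every replicate also reaching that level; inconclusive = mean inhibition reaches 70% but some replicates fall short; inactive = mean inhibition below 70%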
Target sequence (P26447 whole entry, looked up): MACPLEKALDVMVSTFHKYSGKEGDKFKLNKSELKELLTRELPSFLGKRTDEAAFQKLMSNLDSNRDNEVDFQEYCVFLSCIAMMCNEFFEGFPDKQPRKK
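System – human S100A4 monomer protein, biochemical binding assay · Buffer or medium – Calcium-containing HEPES buffer, pH 7.2 · Timing – 5 min between mix addition and reading · Also added – TAMRA-labelled myosin IIA heavy-chain peptide probe, 5 nM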
MLL AF4-AF9 inh: blocks AF4 peptide binding to human AF9; P42568; 350,000 tested, 0.47% active; inhibition, % at 10 µM; AlphaScreen, biotin-AF4 peptide binding to FLAG-AF9;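 active = every replicate reaching a set inhibition limit, whatever the replicate mean, cut at about 25% in these data; inconclusive = mean inhibition reaches that limit but some replicates miss it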;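 also: 0% = plate neutral control median and 100% = total signal loss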
Target sequence (P42568 whole entry, looked up): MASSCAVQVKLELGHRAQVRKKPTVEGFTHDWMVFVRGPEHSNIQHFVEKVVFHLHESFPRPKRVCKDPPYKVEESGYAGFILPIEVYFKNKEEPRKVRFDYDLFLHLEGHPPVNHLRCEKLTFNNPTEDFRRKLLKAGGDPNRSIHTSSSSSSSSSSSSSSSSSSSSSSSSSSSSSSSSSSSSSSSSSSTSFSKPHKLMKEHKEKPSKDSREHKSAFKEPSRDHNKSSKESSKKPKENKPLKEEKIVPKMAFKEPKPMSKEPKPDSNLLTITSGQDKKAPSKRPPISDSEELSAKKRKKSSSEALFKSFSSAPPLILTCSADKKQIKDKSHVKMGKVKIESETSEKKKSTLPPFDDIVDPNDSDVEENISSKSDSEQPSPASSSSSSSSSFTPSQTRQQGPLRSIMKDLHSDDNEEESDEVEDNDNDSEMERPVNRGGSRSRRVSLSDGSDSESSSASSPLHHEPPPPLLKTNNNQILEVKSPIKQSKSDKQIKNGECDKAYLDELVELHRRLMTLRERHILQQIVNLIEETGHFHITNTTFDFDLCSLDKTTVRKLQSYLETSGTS
SIRT5 block: blocks human SIRT5 desuccinylation of peptide | 330,000 tested, 1.1% active | inhibition, % at 15 µM | Purified SirT5, succinyl-peptide AMC, trypsin-coupled fluorescence; in the data active = inhibition above about 15%; inconclusive = no clear call, values can overlap the other calls
Starred values were filed as active, the others as inactive.

For C[C@@H]1CCCCO[C@@H](CN(C)C)[C@H](C)CN([C@@H](C)CO)C(=O)c2cc(NC(=O)CCC(F)(F)F)ccc2O1 the results were DENV2 CPE rescue inconclusive, S100A4 MyoIIA -5, MLL AF4-AF9 inh -1 and SIRT5 block 17*.
COc1ccc(NC(=O)Nc2cccc3c2O[C@@H](CN(C)Cc2ccc(Oc4ccccc4)cc2)[C@H](C)CN([C@H](C)CO)C3=O)cc1 was read as DENV2 CPE rescue -2, S100A4 MyoIIA -2, MLL AF4-AF9 inh 2 and SIRT5 block 11.
For C[C@@H]1CN([C@@H](C)CO)C(=O)Cc2cc(NC(=O)Nc3ccccc3)ccc2O[C@@H]1CN(C)C(=O)NC1CCCCC1 the results were DENV2 CPE rescue inconclusive, S100A4 MyoIIA -8, MLL AF4-AF9 inh 0 and SIRT5 block -3.
For CC(C)CC#Cc1cnc2c(c1)C(=O)N([C@@H](C)CO)C[C@H](C)[C@@H](CN(C)CC1CCOCC1)O2 the results were DENV2 CPE rescue -8, S100A4 MyoIIA -4, MLL AF4-AF9 inh 0 and SIRT5 block 1.
`CC1CN(S(=O)(=O)c2ccc(CN3C(=O)c4cccnc4C3=O)cc2)c2ccccc2O1` (configuration not stated) gave DENV2 CPE rescue 5, CaV13 ICDI inh -7, S100A4 MyoIIA 16, MLL AF4-AF9 inh -1 and SIRT5 block 0.
For NS(=O)(=O)c1ccc(CCNC(=O)CCS(=O)(=O)c2ccc(Br)cc2)cc1 the results were DENV2 CPE rescue 13, CaV13 ICDI inh -16, S100A4 MyoIIA -11, MLL AF4-AF9 inh -9 and SIRT5 block 16*.
`O=C(CN1CCN(c2cccc(C(F)(F)F)c2)CC1)N(C1CC1)C1CCS(=O)(=O)C1` (configuration not stated) gave DENV2 CPE rescue 3, CaV13 ICDI inh -5, S100A4 MyoIIA -4, MLL AF4-AF9 inh -1 and SIRT5 block -4.
Screening CN(C)CCNC(=O)c1cccc(-c2cnc3c(NC=O)cc(-c4cccc(F)c4)cn23)c1 returned DENV2 CPE rescue -6, CaV13 ICDI inh -10, S100A4 MyoIIA 31 and MLL AF4-AF9 inh 7.
`C[C@@H]1CN([C@@H](C)CO)C(=O)Cc2cc(NC(=O)CCCN(C)C)ccc2O[C@H]1CN(C)Cc1ccc(Oc2ccccc2)cc1` gave DENV2 CPE rescue 2, S100A4 MyoIIA 17, MLL AF4-AF9 inh 39* and SIRT5 block -4.
C[C@@H]1CCCCO[C@@H](CN(C)C(=O)Nc2ccc3c(c2)OCO3)[C@@H](C)CN([C@H](C)CO)C(=O)c2cc(NC(=O)Nc3ccc4c(c3)OCO4)ccc2O1 was read as DENV2 CPE rescue -4, S100A4 MyoIIA 9, MLL AF4-AF9 inh -1 and SIRT5 block 17*.
For O=C(NC[C@H]1CC[C@@H]2[C@@H](CN2C(=O)Cc2ccncc2)O1)C1CCOCC1 the results were DENV2 CPE rescue -6, S100A4 MyoIIA 26, MLL AF4-AF9 inh 0 and SIRT5 block -3.
For C[C@H](CO)N1C[C@H](C)[C@H](CN(C)C(=O)Nc2ccccc2)OCCCC[C@H](C)Oc2ccc(NC(=O)Nc3ccc4c(c3)OCO4)cc2C1=O the results were DENV2 CPE rescue -3, S100A4 MyoIIA -5, MLL AF4-AF9 inh inconclusive and SIRT5 block 13.
Screening C[C@@H]1CCCCO[C@@H](CN(C)Cc2ccc(Cl)c(Cl)c2)[C@@H](C)CN([C@H](C)CO)C(=O)c2cc(N(C)C)ccc2O1 returned DENV2 CPE rescue 4, S100A4 MyoIIA 9 and MLL AF4-AF9 inh 48*.
For CCN1CCCCC(=N/O)/C(=N/O)CCCC1 the results were DENV2 CPE rescue -3, CaV13 ICDI inh -7, S100A4 MyoIIA 1, MLL AF4-AF9 inh 0 and SIRT5 block 18*.
Screening C[C@@H]1CN([C@H](C)CO)C(=O)c2cccc(N(C)C)c2O[C@@H]1CN(C)S(=O)(=O)c1ccccc1 returned DENV2 CPE rescue -6, S100A4 MyoIIA 1, MLL AF4-AF9 inh -1 and SIRT5 block -1.
For CCNC(=O)C[C@@H]1CC[C@@H](NC(=O)C2CCOCC2)[C@H](CO)O1 the results were DENV2 CPE rescue -7, S100A4 MyoIIA 4, MLL AF4-AF9 inh 1 and SIRT5 block 0.
O=C(N[C@@H]1CC[C@@H](CCn2cc(-c3ccc(F)cc3)nn2)O[C@@H]1CO)c1cnccn1 was read as DENV2 CPE rescue 2, S100A4 MyoIIA -29, MLL AF4-AF9 inh 0 and SIRT5 block 15*.
For COc1cccc(-c2ccc3c(c2)[C@H]2[C@H](CCN2C(=O)c2ccccc2F)[C@H](CO)N3C)c1 the results were DENV2 CPE rescue -3, S100A4 MyoIIA 6, MLL AF4-AF9 inh 1 and SIRT5 block 20*.
For NNC(=O)c1ccccc1-n1cccc1 the results were DENV2 CPE rescue 9, CaV13 ICDI inh -4, S100A4 MyoIIA -6, MLL AF4-AF9 inh -1 and SIRT5 block 22*.
`Cc1ccc(S(=O)(=O)Nc2ccc3c(c2)C(=O)N([C@@H](C)CO)C[C@@H](C)[C@@H](CN(C)C(=O)Nc2cccc4ccccc24)OCCCC[C@@H](C)O3)cc1` gave DENV2 CPE rescue -7, S100A4 MyoIIA 10, MLL AF4-AF9 inh -1 and SIRT5 block 17*.
Cc1noc(C)c1NC(=O)N(C)C[C@@H]1OCCCC[C@H](C)Oc2ccc(NS(=O)(=O)c3cccs3)cc2C(=O)N([C@H](C)CO)C[C@@H]1C was read as DENV2 CPE rescue -9, S100A4 MyoIIA 0, MLL AF4-AF9 inh -3 and SIRT5 block -3.
For O=C(C[C@H]1CC[C@H]2NC[C@H](O)COC[C@@H]2O1)NCCc1ccncc1 the results were DENV2 CPE rescue -1.
Screening COc1ccc2c3c(n(C)c2c1)[C@@H](CO)N(Cc1cc(F)ccc1F)CC31CN(C(=O)C2CC2)C1 returned DENV2 CPE rescue 38*, S100A4 MyoIIA inconclusive, MLL AF4-AF9 inh -4 and SIRT5 block 5.
`O=C(c1cc(O)c(O)c([N+](=O)[O-])c1)c1ccccc1F` gave DENV2 CPE rescue 5, CaV13 ICDI inh -5, S100A4 MyoIIA -6, MLL AF4-AF9 inh 26* and SIRT5 block 5.
For CNC[C@H]1OCCCC[C@@H](C)Oc2ccc(NS(=O)(=O)c3cn(C)cn3)cc2C(=O)N([C@@H](C)CO)C[C@H]1C the results were DENV2 CPE rescue 64*.
For CCNS(=O)(=O)c1ccc(CCC(=O)N2CCOCC2)cc1 the results were DENV2 CPE rescue 2, CaV13 ICDI inh -5, S100A4 MyoIIA -2, MLL AF4-AF9 inh 0 and SIRT5 block -2.
For CNC(=O)C[C@@H]1CC[C@@H]2[C@H](COC[C@@H](O)CN2Cc2ccncc2)O1 the results were DENV2 CPE rescue 25*, S100A4 MyoIIA 0, MLL AF4-AF9 inh -3 and SIRT5 block -2.
For Cc1ccc(S(=O)(=O)N(C)C[C@H]2Oc3ccc(NC(=O)Nc4cccc5ccccc45)cc3CC(=O)N([C@@H](C)CO)C[C@H]2C)cc1 the results were DENV2 CPE rescue -2, S100A4 MyoIIA -18, MLL AF4-AF9 inh 2 and SIRT5 block 19*.
Screening COc1ccc(NC(=O)Nc2cccc3c2O[C@H](CN(C)S(C)(=O)=O)[C@@H](C)CN([C@@H](C)CO)C3=O)cc1 returned DENV2 CPE rescue 4, S100A4 MyoIIA 2, MLL AF4-AF9 inh -1 and SIRT5 block -2.
